In assay [1] the test system is Radical scavenging activity. Put plainly: Antioxidant activity assessed as DPPH radical scavenging activity after 30 mins. The format is functional. More on the design: concentration or dose not given beside the values. In short, it runs like this: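 Test sample (0.5 mM stock in DMSO, 5 µL) mixed with 95 µL DPPH in ethanol and incubated at 37 °C for 30 min. Absorbance read at 515 nm. Percent radical scavenging calculated against a DMSO-containing control; 3-tert-butyl-4-hydroxyanisole used as reference.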
In general terms: Loss of DPPH colour is used to gauge radical scavenging.

Assay [2] deals with Pseudomonas aeruginosa. Put plainly: Antibacterial activity against Pseudomonas aeruginosa at 1 mg/ml by agar well diffusion method. The format is functional, organism-based. In short, it runs like this: (§1)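 Agar well diffusion; compounds loaded into 6 mm wells at 1 mg per ml DMSO, with a DMSO-only (0) control. Read-out: inhibition zone diameter (mm).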
Assay [3] deals with Shigella flexneri. Put plainly: Antibacterial activity against Shigella flexneri at 1 mg/ml by agar well diffusion method. The assay is classed as functional. Conditions: for zone of inhibition at 1000 µg/mL: read-out: IZ. In short, it runs like this:
as §1
(Agar diffusion results depend on both activity and mobility in agar.)

Assay [4] relates to Salmonella enterica subsp. enterica serovar Typhi str. CT18. Put plainly: Antibacterial activity against Salmonella typhi at 1 mg/ml by agar well diffusion method. The format is functional. To be noted: for zone of inhibition at 1000 µg/mL: read-out: IZ. In short, it runs like this:
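Agar well diffusion against Salmonella typhi. Samples were dissolved in DMSO at 1 mg per ml and applied to 6 mm diameter wells. A solvent-only well served as control. Activity was read as inhibition zone diameter in mm.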

In assay [5] the test system is Staphylococcus aureus. Put plainly: Antibacterial activity against Staphylococcus aureus at 1 mg/ml by agar well diffusion method. The assay is classed as functional. Conditions: for zone of inhibition at 1000 µg/mL: read-out: IZ. In short, it runs like this: as §1
The test system of assay [6] is Bacillus subtilis. Put plainly: Antibacterial activity against Bacillus subtilis at 1 mg/ml by agar well diffusion method. The format is functional, organism-based. In short, it runs like this:
as §1

For assay [7], the system named is Escherichia coli. Put plainly: Antibacterial activity against Escherichia coli at 1 mg/ml by agar well diffusion method. The assay is classed as functional, organism-based. In short, it runs like this:
as §1

The test system of assay [8] is Bacillus subtilis. Put plainly: Antibacterial activity against Bacillus subtilis at 10 ug/disk by agar well diffusion method. The assay is classed as functional. Conditions: read-out: IZ. In short, it runs like this:
(§2)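 Agar well diffusion with imipenem as the standard at 10 µg per disc, run alongside 6 mm wells and a DMSO-only control. Read-out: inhibition zone diameter (mm).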

For assay [9], the system named is Staphylococcus aureus. Put plainly: Antibacterial activity against Staphylococcus aureus at 10 ug/disk by agar well diffusion method. The assay is classed as functional. Conditions: read-out: IZ. In short, it runs like this:
as §2

The test system of assay [10] is Salmonella enterica subsp. enterica serovar Typhi str. CT18. Put plainly: Antibacterial activity against Salmonella typhi at 10 ug/disk by agar well diffusion method. The format is functional. To be noted: read-out: IZ. In short, it runs like this: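 Agar well diffusion against Salmonella typhi, using the reference antibiotic imipenem applied at 10 µg per disc alongside 6 mm sample wells. Activity was read as inhibition zone diameter in mm.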

The subject of assay [11] is Pseudomonas aeruginosa. Put plainly: Antibacterial activity against Pseudomonas aeruginosa at 10 ug/disk by agar well diffusion method. To be noted: read-out: IZ. The assay is classed as functional. In short, it runs like this: as §2
Assay [12] concerns Escherichia coli. Put plainly: Antibacterial activity against Escherichia coli at 10 ug/disk by agar well diffusion method. The format is functional. To be noted: read-out: IZ. In short, it runs like this: as §2
Assay [13] relates to Shigella flexneri. Put plainly: Antibacterial activity against Shigella flexneri at 10 ug/disk by agar well diffusion method. The assay is classed as functional. Conditions: read-out: IZ. In short, it runs like this: as §2

Calls of active or inactive are those of the source. No cut-off for these calls is given here.

For the molecule `COc1ccc(/C=N/NC(=O)C2=C(O)c3ccccc3S(=O)(=O)N2)c(OC)c1`, the Activity in assay [1] turned out to be 68.2%. Besides, the “inhibition zone (IZ)” value in assay [2], in [3], in assay [4], in assay [5], in assay [6] and in [7] was “inactive” each time.

As for `O=C(N/N=C/c1ccccc1O)C1=C(O)c2ccccc2S(=O)(=O)N1`, the Activity in assay [1] was 40.7%. The “inhibition zone (IZ)” value in [2], in assay [3], in assay [4], in [5], in assay [6] and in [7] was “inactive” in each case.

As to `O=C(N/N=C/c1cccc(Cl)c1)C1=C(O)c2ccccc2S(=O)(=O)N1`, the Activity in assay [1] was 23.8%. In addition, the “inhibition zone (IZ)” value in assay [2], in [3], in assay [4], in assay [5], in [6] and in assay [7] was “inactive” throughout.

With `C[C@@H](O)[C@H]1C(=O)N2C(C(=O)O)=C(SCCNC=N)C[C@H]12` [IMIPENEM ANHYDROUS], the zone of inhibition at 10 µg/disc in [8] stood at 36 mm; in assay [9] it was 26 mm; in assay [10], 30 mm; in assay [11] it was 32 mm; in assay [12], 30 mm; in assay [13], 37 mm.

For the molecule `COc1cc(/C=N/NC(=O)C2=C(O)c3ccccc3S(=O)(=O)N2)ccc1O`, the Activity in assay [1] came to 35%. Also, the “inhibition zone (IZ)” value in assay [2], in assay [3], in assay [4], in assay [6] and in assay [7] was “inactive” in each case. For the same molecule, the zone of inhibition at 1000 µg/mL in assay [5] is 15 mm.

For the molecule `COc1ccc(/C=N/NC(=O)C2=C(O)c3ccccc3S(=O)(=O)N2)cc1`, the Activity in [1] was determined as 43.7%. Besides, the “inhibition zone (IZ)” value in [2], in assay [3], in [4], in assay [6] and in assay [7] was “inactive” in each case. Moreover, the zone of inhibition at 1000 µg/mL in assay [5] stood at 12 mm.

Consider `O=C(N/N=C/c1ccc(O)cc1O)C1=C(O)c2ccccc2S(=O)(=O)N1`, for which, in [1], the Activity came out at 65%. Further, the “inhibition zone (IZ)” value in [2], in [3], in assay [5], in assay [6] and in [7] was “inactive” each time. In addition, the zone of inhibition at 1000 µg/mL in assay [4] was 28 mm.

As for `O=C(N/N=C/c1ccccc1)C1=C(O)c2ccccc2S(=O)(=O)N1`, the Activity in assay [1] was 37.6%. The “inhibition zone (IZ)” value in assay [2], in assay [3], in assay [4], in [5], in assay [6] and in assay [7] was “inactive” in each case.

For `O=C(N/N=C/c1ccc(Cl)cc1)C1=C(O)c2ccccc2S(=O)(=O)N1`, in assay [1], the Activity came to 21.2%. The “inhibition zone (IZ)” value in assay [2], in [3], in [4], in assay [5], in assay [6] and in assay [7] was “inactive” in each case.

For the molecule `COc1ccc(/C=N/NC(=O)C2=C(O)c3ccccc3S(=O)(=O)N2)cc1O`, the Activity in [1] was found to be 42.9%. For the same molecule, the “inhibition zone (IZ)” value in assay [2], in [4], in assay [6] and in [7] was “inactive” throughout. In addition, the zone of inhibition at 1000 µg/mL in [3] and in [5] was 10 mm each time.

As for `COc1ccc(O)c(C(C)(C)C)c1.COc1ccc(O)cc1C(C)(C)C`, in [1], the Activity was 92.6%. Further, the “inhibition zone (IZ)” value in assay [2], in assay [3], in assay [4], in [5], in assay [6] and in [7] was “inactive” in each case.

Regarding `COc1ccc(/C=N/NC(=O)C2=C(O)c3ccccc3S(=O)(=O)N2)c(OC)c1OC`, in assay [1], the Activity was 43.6%. For the same molecule, the “inhibition zone (IZ)” value in assay [2], in [4], in assay [6] and in assay [7] was “inactive” throughout. The zone of inhibition at 1000 µg/mL in assay [3] was found to be 22 mm; in [5], 21 mm.

Take `O=C(N/N=C/c1ccc([N+](=O)[O-])cc1)C1=C(O)c2ccccc2S(=O)(=O)N1`: the Activity in [1] stood at 30.9%. Further, the “inhibition zone (IZ)” value in assay [2], in assay [3], in assay [5], in [6] and in assay [7] was “inactive” throughout. Further, the zone of inhibition at 1000 µg/mL in [4] was determined as 26 mm.

`COc1ccc(/C=N/NC(=O)C2=C(O)c3ccccc3S(=O)(=O)N2)cc1OC`: in assay [1], the Activity is 38%. In addition, the “inhibition zone (IZ)” value in [2], in [5], in assay [6] and in assay [7] was “inactive” in each case. In addition, the zone of inhibition at 1000 µg/mL was determined as 20 mm in assay [3] and 11 mm in assay [4].

Regarding `O=C(N/N=C/c1ccccc1Cl)C1=C(O)c2ccccc2S(=O)(=O)N1`, the Activity in [1] was 57.4%. Moreover, the “inhibition zone (IZ)” value in assay [2], in assay [3], in assay [4], in assay [5], in assay [6] and in assay [7] was “inactive” in each case.

Turning to `O=C(N/N=C/c1ccccc1[N+](=O)[O-])C1=C(O)c2ccccc2S(=O)(=O)N1`, in assay [1], the Activity was determined as 37.3%. In addition, the “inhibition zone (IZ)” value in assay [2], in assay [3], in assay [6] and in assay [7] was “inactive” in each case. In addition, the zone of inhibition at 1000 µg/mL in assay [4] is 11 mm; in assay [5] it was 10 mm.

As to `O=C(N/N=C/c1ccc(Cl)cc1Cl)C1=C(O)c2ccccc2S(=O)(=O)N1`, the Activity in assay [1] is 43.8%. The “inhibition zone (IZ)” value in [2], in assay [4], in [5], in [6] and in assay [7] was “inactive” in each case. Further, the zone of inhibition at 1000 µg/mL in [3] is 10 mm.

The record behind these values is ChEMBL document CHEMBL1138569, “A facile synthesis of novel biologically active 4-hydroxy-N'-(benzylidene)-2H-benzo[e][1,2]thiazine-3-carbohydrazide 1,1-dioxides” (2009).
